Results gathered from unrelated publications.
Lines come from different studies, so protocols differ. ≈ marks a conversion by molar mass, not a printed value.
Organism: Acinetobacter baumannii
Read-out: microbial growth

CN[C@H](CC(C)C)C(=O)N[C@H]1C(=O)N[C@@H](CC(N)=O)C(=O)N[C@H]2C(=O)N[C@H]3C(=O)N[C@H](C(=O)N[C@H](C(=O)O)c4cc(O)cc(O)c4-c4cc3ccc4O)[C@H](O)c3ccc(c(Cl)c3)Oc3cc2cc(c3O[C@@H]2O[C@H](CO)[C@@H](O)[C@H](O)[C@H]2O[C@H]2C[C@](C)(N)[C@H](O)[C@H](C)O2)Oc2ccc(cc2Cl)[C@H]1O
MIC (broth dilution; ATCC19606; drug-resistant strain): 64 µg/mL (≈ 44.2 µM)

Fc1c(F)c(F)c(-c2c(F)c(F)c(F)c(F)c2F)c(F)c1F
MIC (ATCC19606): > 250 µg/mL

COc1ccc2cc1Oc1cc(ccc1OC)CCC(N[C@@H]1CCCc3ccccc31)CCCC2 (some centres unmarked)
MIC (broth dilution; ATCC19606): > 100 µg/mL

COC(=O)c1cc(-c2cccc(NC(=O)Nc3ccccc3OC)c2)on1
MIC (broth dilution; BAA1605): > 64 µg/mL

C[n+]1ccc(/C=C2\Sc3ccccc3N2CCCN2CCCCC2)c2ccccc21.[I-]
MIC (broth dilution; ATCC19606; drug-resistant strain): 64 µg/mL

Cc1c(NN=C(C#N)C2=NC(=O)CS2)c(=O)n(-c2ccccc2)n1C
MIC (broth dilution): 0.43 µg/mL (≈ 1.21 µM)

COC(=O)c1cc(-c2cccc(NC(=O)Nc3cccc(Br)c3)c2)on1
MIC (broth dilution; BAA1605): > 64 µg/mL

Cc1cc(/C=C2\Sc3ccccc3N2CCCN2CCC(C)CC2)c2ccccc2[n+]1C.[I-]
MIC (broth dilution; ATCC19606; drug-resistant strain): 16 µg/mL

CCOC(=O)c1cc(-c2cccc(NC(=O)Nc3ccc(Cl)c(Cl)c3)c2)on1
MIC (broth dilution; BAA1605): > 64 µg/mL

Fc1c(F)c(F)c(F)c(F)c1F
MIC (ATCC19606): > 250 µg/mL

CC(=O)C1=C(O)C(CC(C)C)NC1=O (centres unmarked)
MIC (ATCC19606): > 200 µg/mL

COC(=O)c1cc(-c2cccc(NC(=S)Nc3cccc(Cl)c3)c2)on1
MIC (broth dilution; BAA1605): > 64 µg/mL

C[n+]1c(/C=C/c2c[nH]c3ccccc23)cc(/C=C2\Sc3ccccc3N2CCCN2CCCC2)c2ccccc21.[I-]
MIC (broth dilution; ATCC19606; drug-resistant strain): 32 µg/mL

CN[C@@H]1[C@H](O)[C@H](NC)[C@H]2O[C@@]3(O)C(=O)C[C@@H](C)O[C@H]3O[C@@H]2[C@H]1O
MIC (broth dilution; ATCC19606): > 200 µg/mL
